From publication PMC10918659 (ACS Omega, 2024)
Read-outs that look alike come from different tables or passages of the source. One block for each molecule: values may come before it.

How the values were obtained:
[1] = Serum biochemical parameters during NNK lung cancer induction; format: in vivo, Sprague-Dawley rats
Outline: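 NNK was given to Sprague-Dawley rats (200–250 g) as […]. Tail-vein blood was clotted 30 min at RT, spun 20 min at 1200 rpm, and serum stored at −80 °C. TBARS: TCA/TBA/HCl at 95 °C for 15 min, […]. SOD: epinephrine in carbonate buffer pH 9.2, A295, reported as units/mg protein.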

Toxicity experiment = format: in vivo, Sprague-Dawley rats; conditions: daily for 2 weeks; SB 3.5 mg/kg, NPs 2.5 mg/kg
Outline: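 Sprague-Dawley rats, n = 6 per group, were dosed daily for 2 weeks with free test compound (3.5 mg/kg), folate-conjugated nanoparticles (2.5 mg/kg), or saline via the caudal vein. Food and water were given freely. After 2 weeks, rats were sacrificed and lungs, liver, kidneys and spleen were weighed. Body-weight gain was recorded, and the organ index (mg/g) was calculated from organ weights.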

[2] = cited from earlier work
Pharmacokinetic study = format: in vivo, Sprague-Dawley rats; conditions: for Cmax / MRT / Tmax / half-life: Sprague-Dawley, rat, inhaled or intranasal, 3.5 mg/kg; for Frel: relative to silibinin solution; for AUCtotal / CL: silibinin 3.5 mg/kg, NPs 2.5 mg/kg by microspray aerosolizer

SMILES: CN(CCCC(=O)c1cccnc1)N=O [NNK, 4-(methylnitrosamino)-1-(3-pyridyl)-1-butanone]
increase of MDA content in sera vs control ([1]; 2 months): 4.21%
reduction of SOD activity vs control ([1]; 2 months): 10.437%
increase of MDA content in sera vs control ([1]; 3 months): 21.4%
reduction of SOD activity vs control ([1]; 3 months): 29.16%
increase of MDA content in sera vs control ([1]; 4 months): 35.16%
reduction of SOD activity vs control ([1]; 4 months): 45.21%

Cmax (Pharmacokinetic study; lung): 32500 ± 25800 ng/mL
MRT (Pharmacokinetic study; lung): 3.88 ± 0.87 h
Tmax (Pharmacokinetic study; lung): 1 ± 2.21 h
half-life (Pharmacokinetic study; lung): 4.3 ± 0.58 h
Cmax (Pharmacokinetic study; plasma): 23600 ± 13200 ng/mL
MRT (Pharmacokinetic study; plasma): 4.25 ± 1.05 h
Tmax (Pharmacokinetic study; plasma): 1 ± 2.21 h
half-life (Pharmacokinetic study; plasma): 8.9 ± 1.25 h
Frel (Pharmacokinetic study; lung kinetics): 1
AUCtotal (Pharmacokinetic study; lung kinetics): 745.2 ± 102.5 µg·h/mL
CL (Pharmacokinetic study; lung kinetics): 0.57 ± 1.02 h⁻¹
time to reach peak (Pharmacokinetic study; lungs): 1 h
time to reach peak (Pharmacokinetic study; plasma): 1 h
Frel (Pharmacokinetic study; plasma kinetics): 1
AUCtotal (Pharmacokinetic study; plasma kinetics): 978.5 ± 118.52 µg·h/mL
CL (Pharmacokinetic study; plasma kinetics): 0.87 ± 0.89 h⁻¹
SMILES: COc1cc(C2Oc3cc([C@H]4Oc5cc(O)cc(O)c5C(=O)[C@@H]4O)ccc3OC2CO)ccc1O (stereo partly drawn) [silibinin]
increment in weight (Toxicity experiment): 29.85 ± 3.21 g
kidney organ index (Toxicity experiment): 3.78 mg/g
liver organ index (Toxicity experiment): 39.52 mg/g
lung organ index (Toxicity experiment): 6.27 mg/g
spleen organ index (Toxicity experiment): 7.42 mg/g
Tmax ([2]; after oral administration): 2 to 4 h
half-life ([2]; after oral administration): 6 h
oral rate of absorption ([2]; conventional silibinin): 23–47%
